Data reported in ChEMBL document CHEMBL1131423, “N-(2-Benzoylphenyl)-L-tyrosine PPARgamma agonists. 2. Structure-activity relationship and optimization of the phenyl alkyl ether moiety” (J Med Chem, 1998).
Values after ≈ are worked out from the molar mass of the structure shown. Active and inactive are the calls of the source. The calls are words filed in the database; no cut-off is given here.

Assays:
[1] = target: T1, Peroxisome proliferator-activated receptor gamma (Homo sapiens) (UniProt P37231); test: Compound was tested in vitro for inhibiting the 50% binding of Peroxisome proliferator activated receptor gamma; IA = Inactive
T1 sequence (whole entry): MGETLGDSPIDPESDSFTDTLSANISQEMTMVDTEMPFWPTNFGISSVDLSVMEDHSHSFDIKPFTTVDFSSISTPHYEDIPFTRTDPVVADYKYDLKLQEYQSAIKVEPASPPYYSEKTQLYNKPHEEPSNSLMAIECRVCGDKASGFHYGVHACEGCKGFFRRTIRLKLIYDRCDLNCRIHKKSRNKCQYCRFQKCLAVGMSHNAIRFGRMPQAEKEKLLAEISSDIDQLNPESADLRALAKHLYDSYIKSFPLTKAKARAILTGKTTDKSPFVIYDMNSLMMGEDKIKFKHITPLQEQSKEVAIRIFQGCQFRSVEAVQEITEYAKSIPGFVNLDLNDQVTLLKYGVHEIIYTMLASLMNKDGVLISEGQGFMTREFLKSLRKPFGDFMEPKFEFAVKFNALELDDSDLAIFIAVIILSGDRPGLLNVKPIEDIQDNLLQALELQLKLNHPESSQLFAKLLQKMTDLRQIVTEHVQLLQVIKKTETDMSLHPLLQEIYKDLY
Procedure, shortened: (§1)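 Competitive radioligand binding to PPARγ with [3H]BRL 49653 as the radioligand. […] It is converted to an apparent Ki by Ki = IC50/(1 + [L]/Kd), and results are given as pKi.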

[2] = target: T2, Peroxisome proliferator-activated receptor alpha (Homo sapiens, UniProt Q07869); test: Tested in vitro for inhibiting the 50% binding of Peroxisome proliferator activated receptor alpha
T2 sequence (Q07869 whole entry): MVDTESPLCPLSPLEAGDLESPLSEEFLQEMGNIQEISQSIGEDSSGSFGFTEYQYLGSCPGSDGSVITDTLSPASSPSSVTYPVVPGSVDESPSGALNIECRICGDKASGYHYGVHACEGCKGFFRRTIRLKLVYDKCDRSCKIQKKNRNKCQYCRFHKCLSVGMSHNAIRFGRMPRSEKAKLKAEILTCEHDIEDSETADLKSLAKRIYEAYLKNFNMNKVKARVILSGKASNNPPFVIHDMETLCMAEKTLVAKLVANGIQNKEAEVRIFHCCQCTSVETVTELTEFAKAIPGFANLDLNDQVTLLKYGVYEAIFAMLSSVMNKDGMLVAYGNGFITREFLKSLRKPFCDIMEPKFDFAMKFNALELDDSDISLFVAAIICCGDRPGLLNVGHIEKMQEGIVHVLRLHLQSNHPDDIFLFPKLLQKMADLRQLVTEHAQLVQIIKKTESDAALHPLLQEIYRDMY

[3] = target: T2, Peroxisome proliferator-activated receptor alpha; test: In vitro transactivation of Peroxisome proliferator activated receptor alpha.; type: functional
[4] = target: T1, Peroxisome proliferator-activated receptor gamma (Homo sapiens); test: Inhibition of Peroxisome proliferator activated receptor gamma; procedure, shortened: as §1
[5] = target: T3, Peroxisome proliferator-activated receptor gamma (Homo sapiens, UniProt P37231); test: Inhibition by 50% of in vitro binding to Peroxisome proliferator activated receptor gamma
T3 sequence (P37231 whole entry): T1 sequence (whole entry)

[6] = The solubility determined by equilibrating an excess of solid material in 500 microL of pH 7.4 phosphate buffer; type: ADME; settings: read-out: S
Procedure, shortened: (§2)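 Samples are filtered (0.22 µm) and diluted in water/acetonitrile 60:40. The dissolved concentration is measured by reversed-phase HPLC on a phenyl column with 0.05% TFA water/acetonitrile (60:40), 1 mL/min, and UV detection at each compound's maximum. Results are in mg/mL.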

[7] = The solubility determined by equilibrating an excess of solid material in 500 microL of simulated gastric fluid; type: ADME; settings: read-out: S; procedure, shortened: as §2
[8] = target: Peroxisome proliferator-activated receptor gamma (Homo sapiens) (UniProt P37231); test: Compound was tested in vitro for inhibiting the 50% binding of Peroxisome proliferator activated receptor gamma; IA = Inactive
[9] = target: T4, Peroxisome proliferator-activated receptor alpha (Homo sapiens) (UniProt Q07869); test: Compound was tested in vitro for inhibiting the 50% binding of Peroxisome proliferator activated receptor alpha; IA = 'inactive'
T4 sequence (whole entry): T2 sequence (Q07869 whole entry)

| Structure (SMILES) | Ki [2] [nM] | EC50 [3] [nM] | Log Ki [4] | other results |
| --- | --- | --- | --- | --- |
| CN(C)C(=O)c1cccc(COc2ccc(C[C@H](Nc3ccccc3C(=O)c3ccccc3)C(=O)O)cc2)n1 |  |  |  | Log Ki [1]: inactive |
| Cc1cc(-c2nc(CCOc3ccc(C[C@H](Nc4ccccc4C(=O)c4ccccc4)C(=O)O)cc3)c(C)s2)no1 | 178 | 1820 |  |  |
| COc1ccc(-c2nc(CCOc3ccc(C[C@H](Nc4ccccc4C(=O)c4ccccc4)C(=O)O)cc3)c(C)o2)cc1 | 107 | 389 |  |  |
| Cc1sc(-c2ccncc2)nc1CCOc1ccc(C[C@H](Nc2ccccc2C(=O)c2ccccc2)C(=O)O)cc1 | > 3020 | > 10000 |  |  |
| Cc1sc(N(C)C)nc1CCOc1ccc(C[C@H](Nc2ccccc2C(=O)c2ccccc2)C(=O)O)cc1 | > 3020 | > 10000 |  |  |
| Cc1cc(C)c(C)c(COc2ccc(C[C@H](Nc3ccccc3C(=O)c3ccccc3)C(=O)O)cc2)c1C |  |  | inactive |  |
| Cc1ccsc1-c1nc(CCOc2ccc(C[C@H](Nc3ccccc3C(=O)c3ccccc3)C(=O)O)cc2)c(C)o1 | 468 | 2750 |  |  |
| COC(COc1ccc(C[C@H](Nc2ccccc2C(=O)c2ccccc2)C(=O)O)cc1)c1ccccc1 (stereo partly drawn) |  |  |  | Ki [5]: 794 nM |
| Cc1ccc(C)c(COc2ccc(C[C@H](Nc3ccccc3C(=O)c3ccccc3)C(=O)O)cc2)c1 |  |  |  | Log Ki [1]: inactive |
| O=C(c1ccccc1)c1ccccc1N[C@@H](Cc1ccc(OC2CCN2C(c2ccccc2)c2ccccc2)cc1)C(=O)O (stereo partly drawn) |  |  |  | Ki [5]: 1620 nM |
| Cc1cc(CCOc2ccc(C[C@H](Nc3ccccc3C(=O)c3ccccc3)C(=O)O)cc2)nn1-c1ccccc1 | 407 | > 10000 |  |  |
| Cc1sc(N2CCN(C)CC2)nc1CCOc1ccc(C[C@H](Nc2ccccc2C(=O)c2ccccc2)C(=O)O)cc1 | > 3020 | 6460 |  | solubility thermodynamic [6]: 10 µg/mL (≈ 17.1 µM); solubility thermodynamic [7]: > 6000 µg/mL |
| Cc1ccc[n+]2c1=NC(C)C=2COc1ccc(C[C@H](Nc2ccccc2C(=O)c2ccccc2)C(=O)O)cc1 (stereo partly drawn) |  |  | inactive |  |
| CCOc1ccc(COc2ccc(C[C@H](Nc3ccccc3C(=O)c3ccccc3)C(=O)O)cc2)cc1 |  |  |  | Log Ki [1]: inactive |
| Cc1cc(C(C)C)ccc1CCOc1ccc(C[C@H](Nc2ccccc2C(=O)c2ccccc2)C(=O)O)cc1 |  |  |  | Log Ki [8]: inactive |
| COc1cc(OC)c(OC)cc1COc1ccc(C[C@H](Nc2ccccc2C(=O)c2ccccc2)C(=O)O)cc1 |  |  | inactive |  |
| Cc1oc(-c2ccncc2)nc1CCOc1ccc(C[C@H](Nc2ccccc2C(=O)c2ccccc2)C(=O)O)cc1 | > 3020 | > 10000 |  | solubility thermodynamic [6]: 846 µg/mL (≈ 1540 µM); solubility thermodynamic [7]: 5 µg/mL (≈ 9.13 µM) |
| O=C(c1ccccc1)c1ccccc1N[C@@H](Cc1ccc(O)cc1)C(=O)O |  |  | inactive |  |
| O=C(c1ccccc1)c1ccccc1N[C@@H](Cc1ccc(OCCc2cc(Br)no2)cc1)C(=O)O |  |  |  | Log Ki [1]: inactive |
| O=C(c1ccccc1)c1ccccc1N[C@@H](Cc1ccc(OCc2cnc3ccccc3c2)cc1)C(=O)O |  |  | inactive |  |
| COc1ccc(COc2ccc(C[C@H](Nc3ccccc3C(=O)c3ccccc3)C(=O)O)cc2)cc1Br |  |  | inactive |  |
| COc1ccc(COc2ccc(C[C@H](Nc3ccccc3C(=O)c3ccccc3)C(=O)O)cc2)cc1OC |  |  | inactive |  |
| Cc1sc(N2CCN(C(=O)OC(C)(C)C)CC2)nc1CCOc1ccc(C[C@H](Nc2ccccc2C(=O)c2ccccc2)C(=O)O)cc1 | > 3020 | > 10000 |  |  |
| COc1cc(COc2ccc(C[C@H](Nc3ccccc3C(=O)c3ccccc3)C(=O)O)cc2)cc(Br)c1OC |  |  | inactive |  |
| CN(CCOc1ccc(C[C@H](Nc2ccccc2C(=O)c2ccccc2)C(=O)O)cc1)Cc1cccs1 |  |  | inactive |  |

| Structure (SMILES) | Ki [2] [nM] | EC50 [3] [nM] | Log Ki [4] | other results |
| --- | --- | --- | --- | --- |
| Cc1nc(COc2ccc(C[C@H](Nc3ccccc3C(=O)c3ccccc3)C(=O)O)cc2)n2nc(Cl)ccc12 |  |  | inactive |  |
| O=C(c1ccccc1)c1ccccc1N[C@@H](Cc1ccc(OCCOc2ccc(Br)cc2)cc1)C(=O)O |  |  |  | Log Ki [9]: inactive |
| C/C(=C\c1ccccc1)COc1ccc(C[C@H](Nc2ccccc2C(=O)c2ccccc2)C(=O)O)cc1 |  |  | inactive |  |
| COCCNc1nc(CCOc2ccc(C[C@H](Nc3ccccc3C(=O)c3ccccc3)C(=O)O)cc2)c(C)s1 | 1860 | > 10000 |  | solubility thermodynamic [6]: 210 µg/mL (≈ 375 µM); solubility thermodynamic [7]: 210 µg/mL (≈ 375 µM) |
| Cc1ccc[n+]2c1=NC(c1ccccc1)C=2COc1ccc(C[C@H](Nc2ccccc2C(=O)c2ccccc2)C(=O)O)cc1 (stereo partly drawn) |  |  | inactive |  |
| Cc1ccc(-c2nc(CCOc3ccc(C[C@H](Nc4ccccc4C(=O)c4ccccc4)C(=O)O)cc3)c(C)o2)s1 | 45.7 | 575 |  |  |
| Cc1[nH]c(-c2ccccc2)nc1CCOc1ccc(C[C@H](Nc2ccccc2C(=O)c2ccccc2)C(=O)O)cc1 | > 3020 | > 10000 |  |  |
| O=C(c1ccccc1)c1ccccc1N[C@@H](Cc1ccc(OCCc2ccc(Cl)cc2)cc1)C(=O)O |  |  |  | Log Ki [9]: inactive |
| Cc1oc(-c2ccc(F)cc2)nc1CCOc1ccc(C[C@H](Nc2ccccc2C(=O)c2ccccc2)C(=O)O)cc1 | 56.2 | 257 |  |  |
| COc1ccc(COc2ccc(C[C@H](Nc3ccccc3C(=O)c3ccccc3)C(=O)O)cc2)cc1 |  |  |  | Log Ki [1]: inactive |
| Cc1sc(NCCCN(C)C)nc1CCOc1ccc(C[C@H](Nc2ccccc2C(=O)c2ccccc2)C(=O)O)cc1 | > 3020 | > 10000 |  |  |
| O=C(c1ccccc1)c1ccccc1N[C@@H](Cc1ccc(OCC2COC(C3CCCCC3)O2)cc1)C(=O)O (stereo partly drawn) |  |  | inactive |  |
| Cc1ccc2cc(COc3ccc(C[C@H](Nc4ccccc4C(=O)c4ccccc4)C(=O)O)cc3)ccc2n1 |  |  | inactive |  |
| Cc1sc(N2CCNCC2)nc1CCOc1ccc(C[C@H](Nc2ccccc2C(=O)c2ccccc2)C(=O)O)cc1 | > 3020 | > 10000 |  | solubility thermodynamic [6]: 25 µg/mL (≈ 43.8 µM); solubility thermodynamic [7]: > 10000 µg/mL |
| Cn1cc(-c2ccccc2)nc1CCOc1ccc(C[C@H](Nc2ccccc2C(=O)c2ccccc2)C(=O)O)cc1 | 138 | > 10000 |  | solubility thermodynamic [6]: 4 µg/mL (≈ 7.33 µM); solubility thermodynamic [7]: < 1 µg/mL |
| Cc1oc(N2CCCCC2)nc1CCOc1ccc(C[C@H](Nc2ccccc2C(=O)c2ccccc2)C(=O)O)cc1 | > 3020 | > 10000 |  |  |
| Cc1oc(-c2ccccc2)nc1CCOc1ccc(C[C@H](Nc2ccccc2C(=O)c2ccccc2)C(=O)O)cc1 [FARGLITAZAR] |  |  |  | solubility thermodynamic [6]: < 1 µg/mL; solubility thermodynamic [7]: < 1 µg/mL |
| CC(C)c1ccc(COc2ccc(C[C@H](Nc3ccccc3C(=O)c3ccccc3)C(=O)O)cc2)cc1 |  |  |  | Log Ki [9]: inactive |
| COc1ccccc1C(=O)N1CCC[C@H]1COc1ccc(C[C@H](Nc2ccccc2C(=O)c2ccccc2)C(=O)O)cc1 |  |  |  | Ki [5]: 955 nM |
| COCn1c(-c2ccccc2)nc(C)c1CCOc1ccc(C[C@H](Nc2ccccc2C(=O)c2ccccc2)C(=O)O)cc1 | > 3020 | > 10000 |  |  |
| Cc1nc(-c2ccccc2)nn1CCOc1ccc(C[C@H](Nc2ccccc2C(=O)c2ccccc2)C(=O)O)cc1 | > 3020 | > 10000 |  | solubility thermodynamic [6]: 4 µg/mL (≈ 7.32 µM); solubility thermodynamic [7]: 1 µg/mL (≈ 1.83 µM) |
| Cc1ncsc1CCOc1ccc(C[C@H](Nc2ccccc2C(=O)c2ccccc2)C(=O)O)cc1 |  |  |  | Log Ki [9]: inactive |
| Cc1sc(N2CCOCC2)nc1CCOc1ccc(C[C@H](Nc2ccccc2C(=O)c2ccccc2)C(=O)O)cc1 | 1910 | > 10000 |  | solubility thermodynamic [6]: 180 µg/mL (≈ 315 µM); solubility thermodynamic [7]: 4 µg/mL (≈ 7 µM) |
| COc1ccc(COc2ccc(C[C@H](Nc3ccccc3C(=O)c3ccccc3)C(=O)O)cc2)nc1OC |  |  | inactive |  |
| Cc1sc(-c2ccccc2)nc1CCOc1ccc(C[C@H](Nc2ccccc2C(=O)c2ccccc2)C(=O)O)cc1 | 126 | 1050 |  | solubility thermodynamic [6]: 2 µg/mL (≈ 3.55 µM); solubility thermodynamic [7]: < 1 µg/mL |
